Bioassay records deposited in PubChem BioAssay by The Scripps Research Institute Molecular Screening Center.
Shown are actives, neighbours in structure and some others; about 3.3% of the full set was active somewhere.
ABHD4 inh: inhibits mouse alpha/beta hydrolase domain 4; Q8VD66; purified mABHD4, FP-Rh probe fluorescence polarization; inhibition, % at 8.92 µM; hit rate 0.54% among 370,000;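 active = inhibition exceeding the mean over every tested compound plus 3 SD, cut at about 30% in these data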;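 also: 0% = plate median of compound wells and 100% = S159A mutant with DMSO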
Target sequence (Q8VD66 whole entry, looked up, the tested form may be a part): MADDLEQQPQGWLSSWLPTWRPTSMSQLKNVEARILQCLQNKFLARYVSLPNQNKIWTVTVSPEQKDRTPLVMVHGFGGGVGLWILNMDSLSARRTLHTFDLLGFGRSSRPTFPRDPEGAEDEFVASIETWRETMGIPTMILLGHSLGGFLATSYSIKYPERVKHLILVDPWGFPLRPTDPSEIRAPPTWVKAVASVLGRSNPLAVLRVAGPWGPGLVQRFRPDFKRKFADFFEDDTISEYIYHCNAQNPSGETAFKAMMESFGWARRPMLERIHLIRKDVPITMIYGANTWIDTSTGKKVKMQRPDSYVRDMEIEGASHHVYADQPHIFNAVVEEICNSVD
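System: mouse ABHD4 enzyme, wild type / Medium: HEPES pH 7.0, NaCl, Pluronic buffer / Reagent: FP-Rh activity-based fluorescent probe / Control set: S159A mutant high control, sample median low control / Detection: fluorescence polarization with parallel and perpendicular emission, 525/598 nm / Schedule: 45 min + 60 min at 25 °C / Compound dosing: 8.92 µM, single dose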
rCAG RNA binder: r(CAG) repeat RNA binding; TO-PRO-1 dye displacement fluorescence; inhibition, % at 3 µM; hit rate 1.3% among 370,000;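 active = inhibition above the plate cutoff, the mean of all test compounds on that plate plus 3 SD, cut at about 35% in these data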;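 also: 0% = DMSO alone and 100% = 100 µM mitoxantrone as full dye displacement; higher means more dye released from RNA so lower well fluorescence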
HTRA1 inhibitor: inhibitors of human serine peptidase HTRA1; recombinant HTRA1, FP-rhodamine activity-based probe, fluorescence polarization; hit rate 0.5% among 340,000; Q92743; inhibition, % at 5.96 µM; in the data active = inhibition above about 36%;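 also: 0% = enzyme with DMSO and 100% = wells lacking enzyme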
SIAE inh: inhibitors of human sialic acid acetylesterase SIAE | Q9HAT2 | SIAE FP-Rh probe binding, fluorescence polarization | inhibition, % at 9.66 µM | hit rate 0.69% among 370,000;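 active = inhibition above a cutoff: mean of compounds within the control limits plus 3 SD of those, cut at about 17% in these data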;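 also: 0% = plate median of compound wells and 100% = probe without SIAE protein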
PRMT1 FP inh: inhibitors of human PRMT1 | Q99873 | recombinant PRMT1, activity-based probe fluorescence polarization | inhibition, % at 2.79 µM | hit rate 1.3% among 370,000 | AID 652257;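 active = inhibition above about 21% made by adding two undisclosed values, limit read from the data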
PRMT1 confirm: PRMT1 (human) inhibition, FP confirmation; recombinant His-PRMT1, activity-based probe fluorescence polarization; inhibition, % at 2.79 µM; shares compounds with PRMT1 FP inh; AID 687036; hit rate 42% among 3,300;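 active = mean inhibition across replicates above the hit cutoff derived for the earlier primary screen, cut at about 22% in these data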
* = called active by the depositor; . = no result shown.

SMILES	ABHD4 inh	rCAG RNA binder	HTRA1 inhibitor	SIAE inh	PRMT1 FP inh	PRMT1 confirm
Cc1ccc(N2C(=O)CC(SCC(=O)Nc3ccc(S(N)(=O)=O)cc3)C2=O)cc1 (stereo not drawn)	-1.2	2.7	-4.2	3.5	53.4*	66.2*
CCOC(=O)c1ccoc1CSCc1ccc(C(=O)OC)o1	2.4	10.7	3.3	2.7	39.3*	45.4*
CN(C)c1ccc(NC(=S)OC2CCC23CCC(c2ccccc2)CC3)cc1 (stereo not drawn)	-0.2	5.5	.	-2.4	-0.3	.
CCOc1cc(CNc2ccccc2)cc(Br)c1OCc1ccccc1F	-6.3	-0.1	-4.5	1.7	0.5	.
O=C(CSc1nnc(-c2cc3ccccc3cc2O)n1Cc1ccco1)N1CCc2ccccc2C1	-8.3	16.8	-17.0	-10.4	32.3*	5.0
CCOC(=O)c1ccc(NC(=S)N2CCSC2c2ccc(Br)cc2)cc1 (stereo not drawn)	-2.6	2.7	-23.2	5.7	82.5*	5.1
Brc1ccc2nc(-c3ccco3)c(Cc3ccccc3)n2c1	-2.7	29.0	.	-4.1	42.2*	14.9
CCOc1ccc(N2C(=O)CC(NC3CCCCNC3=O)C2=O)cc1 (stereo not drawn)	-9.1	-1.7	-1.0	-1.1	44.4*	-0.3
S=C(Nc1ccccc1)OCCN1CCCC12CCC(c1ccccc1)CC2 (stereo not drawn)	1.9	.	.	-6.2	18.6	.
Cc1cc(C(=O)Nc2ccccc2C(=O)O)ccc1NC(=O)COc1ccccc1Cl	-16.9	11.9	-3.5	-0.3	2.7	.
COC(=O)[C@]12C[C@H](CC(=O)N3CCN(C(=O)C4CC4)CC3)C(=O)N(Cc3ccccc3)C1=C[C@H](C(C)C)O[C@@H]2C1CC1	7.1	1.1	.	4.5	2.0	.
O=C(N[C@H](Cc1ccccc1)C(=O)NCCCN1CCCC1=O)[C@H]1O[C@@H](n2ccc(=O)[nH]c2=O)[C@H](O)[C@@H]1O	1.7	1.1	.	2.7	1.4	.
COCc1cccc(-c2csc(C(O)c3ccc(F)c(F)c3)n2)c1 (stereo not drawn)	-14.5	3.5	.	-4.0	52.2*	-0.8
Cc1ccc(NS(=O)(=O)c2c(C(=O)N3CCOCC3)c(C)n(C)c2C)cc1C	-4.6	-3.0	-1.0	9.9	3.7	.
CC1Cc2ccccc2N1S(=O)(=O)c1cccc(C(=O)N2Cc3ccccc3CC2C(N)=O)c1 (stereo not drawn)	-7.9	7.7	-11.0	-3.3	-0.5	.
NC(=O)C1Cc2ccccc2CN1C(=O)c1cccc(Oc2ccccc2)c1 (stereo not drawn)	2.8	-2.7	-2.9	0.7	106.2*	6.8
COc1ccccc1N1C(=O)c2ccccc2NC1c1ccncc1 (stereo not drawn)	-1.0	-3.8	5.7	2.5	-1.2	.
Cc1ccccc1N1C(=O)CC(N2CCC(C(N)=O)CC2)C1=O (stereo not drawn)	6.2	-1.3	-2.8	-1.3	72.7*	-3.5
C[C@H]1C(=O)CC[C@@]23CCCN2C(=O)CCC[C@@H]13	-8.4	.	.	6.3	6.1	.
O=C(Nc1ccn(CCCNCC2CCCCC2)c(=O)n1)OCc1ccccc1	6.0	9.7	-6.2	8.8	-1.8	.
Cc1ccc(N2C(=O)C3C4C=CC(CNC(=S)Nc5ccc(Cl)cc5)(O4)C3C2=O)cc1 (stereo not drawn)	-2.2	6.4	-37.7	-5.7	84.8*	28.7*
CC(C)NC(=O)Cn1c(SCC(=O)c2ccc(F)cc2)nc2ccccc21	5.9	5.3	-7.9	-0.8	61.9*	5.2
CCOC(=O)c1c(CN2CCOCC2)n(-c2ccccc2)c2cc(Br)c(O)c(CN(C)C)c12	2.7	5.3	-10.7	5.7	0.8	.
NC(=O)c1ccc(SCC(=O)OCC(=O)NCc2ccco2)c([N+](=O)[O-])c1	7.7	7.4	-2.1	0.1	26.1*	1.5
CC(=O)c1cc(NC(=O)c2ccc(C)cc2)c(=O)oc1C	-5.2	4.1	2.0	1.9	32.9*	-6.1
SMILES	ABHD4 inh	rCAG RNA binder	HTRA1 inhibitor	SIAE inh	PRMT1 FP inh	PRMT1 confirm
O=C(CCSc1ccc(Cl)cc1)c1ccco1	-6.3	-2.4	-2.4	-3.1	40.7*	66.3*
C=CCn1c(SCC(C)=O)nc2scc(-c3ccco3)c2c1=O	5.9	21.4	2.4	-8.8	49.4*	22.3*
CC(=O)N(c1ccc2oc(=O)sc2c1)S(=O)(=O)c1cccs1	12.0	29.9	2.8	0.5	93.7*	57.3*
CCCc1nn2c(=O)cc(CSCC(=O)Nc3ccc(C)cc3)nc2s1	4.3	-2.6	0.2	1.9	1.5	.
OCCN(CCO)c1nc(N2CCCCC2)c2nc(N(CCO)CCO)nc(N3CCCCC3)c2n1	-4.0	-2.5	4.7	1.1	57.4*	74.5*
NC(=O)c1ccc(SCC(=O)OCC(=O)NC2CCCCCCC2)c([N+](=O)[O-])c1	9.8	8.1	2.8	1.4	65.2*	29.9*
CC1=C(C)CC(C(=O)NCCc2ccc(F)cc2)C(C(=O)O)C1 (stereo not drawn)	1.4	-4.0	-5.6	3.2	-2.6	.
Cc1ccc(NC(=O)C2CC(=O)N(Cc3ccccc3)C2)nc1 (stereo not drawn)	-0.5	0.6	-6.8	-0.2	0.0	.
COC(=O)Nc1nnc(-c2ccco2)s1	4.8	-0.1	.	7.3	0.8	.
COCCN(C(=O)COC(=O)CCc1ccccc1)c1c(N)n(Cc2ccccc2)c(=O)[nH]c1=O	1.6	-4.7	-2.9	-6.9	0.0	.
CCC1(C(=O)OC)NC(c2ccco2)C2C(=O)N(c3ccccc3)C(=O)C21 (stereo not drawn)	-1.9	3.2	3.0	0.2	1.8	.
Cc1ccc(Cn2c(=S)[nH]c3ccc(N4CCOCC4)cc3c2=O)o1	12.4	17.4	13.9	5.9	68.7*	60.9*
O=c1c2cc([N+](=O)[O-])ccc2sn1-c1ccccc1	19.8	0.9	4.9	5.0	63.9*	80.6*
N#CC1=C2SCN(c3ccccc3)CN2C(=O)CC1c1c(Cl)cccc1Cl (stereo not drawn)	6.9	12.0	-7.4	-1.2	52.2*	55.0*
NS(=O)(=O)c1ccc(CCNC(=O)c2ccc3c(c2)OCCO3)cc1	-5.8	-0.9	-0.3	-0.1	-0.2	.
O=C(COC(=O)c1cnc(Cl)c(Cl)c1)NC1CCCC1	0.4	-0.4	8.4	-4.7	1.4	.
C[n+]1c2n(c3ccccc31)N=C(c1ccc(Cl)cc1)CS2	0.4	5.3	-4.2	7.3	39.9*	17.6
CCOc1ccc(N2C(=O)CC(Sc3nnnn3-c3ccccc3)C2=O)cc1 (stereo not drawn)	-13.3	1.4	-0.1	-10.3	76.4*	43.4*
CCOC(=O)[C@]12CCCCC/C=C\1N(CCc1ccc(Cl)cc1)C(=O)[C@H]2CC(=O)NCc1ccc(C)o1	-4.9	5.8	.	-14.7	7.0	.
C(=Cc1c[nH]c2ccccc12)c1nccc2ccccc12	-2.7	2.9	7.5	1.4	51.9*	9.6
O=C(Nc1ccc(Cl)cc1)c1ccc(S(=O)(=O)N2CCOCC2)cc1	-2.4	0.1	-3.9	-16.8	2.1	.
Clc1cccc(Cc2c(-c3ccco3)nc3ccc(Br)cn23)c1	1.2	28.7	.	-7.4	34.2*	13.4
